# Source: ChEMBL document CHEMBL2321703, “Identification of novel D-amino acid oxidase inhibitors by in silico screening and their functional characterization in vitro” (J Med Chem, 2013)
# pIC50, pKi: −log10 of the molar value. Active and inactive are the calls of the source. No cut-off for these calls is given here.
# What was measured:
# [1] = molecular target: T1, D-amino-acid oxidase (Homo sapiens, UniProt P14920); test: Inhibition of human recombinant N-terminal His-tagged DAO expressed in Escherichia coli BL21(DE3) using D-alanine as substrate assessed as residual activity at 10000 uM by colorimetric assay relative to control
# In short: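 Purified enzyme (0.23–4.2 μg) in air-saturated 40 mM sodium pyrophosphate pH 8.3, 23 U catalase, 60 μM FAD, 10 mM D-amino acid substrate, with compound; 37 °C, 10 min; stopped with trichloroacetic acid. 2-Oxo acid reacted with 2,4-dinitrophenylhydrazine, A445 read against substrate-free blank.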
# Target sequence in this assay (P14920 whole entry, looked up): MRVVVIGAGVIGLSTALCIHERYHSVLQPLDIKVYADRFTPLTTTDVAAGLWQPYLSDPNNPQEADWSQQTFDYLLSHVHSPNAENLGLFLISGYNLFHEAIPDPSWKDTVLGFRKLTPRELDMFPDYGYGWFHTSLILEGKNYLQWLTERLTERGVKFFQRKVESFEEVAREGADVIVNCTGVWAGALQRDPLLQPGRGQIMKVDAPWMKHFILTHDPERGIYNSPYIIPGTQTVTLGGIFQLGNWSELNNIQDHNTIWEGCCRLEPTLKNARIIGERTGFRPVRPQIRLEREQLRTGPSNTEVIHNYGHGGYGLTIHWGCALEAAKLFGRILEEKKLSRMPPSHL
# [2] = molecular target: T2, Serine racemase (Homo sapiens) (UniProt Q9GZT4); test: (§1) Inhibition of human recombinant N-terminal His-tagged serine racemase expressed in Escherichia coli BL21(DE3) using L-serine as substrate after 10 mins by fluorescence assay
# T2 sequence (whole entry): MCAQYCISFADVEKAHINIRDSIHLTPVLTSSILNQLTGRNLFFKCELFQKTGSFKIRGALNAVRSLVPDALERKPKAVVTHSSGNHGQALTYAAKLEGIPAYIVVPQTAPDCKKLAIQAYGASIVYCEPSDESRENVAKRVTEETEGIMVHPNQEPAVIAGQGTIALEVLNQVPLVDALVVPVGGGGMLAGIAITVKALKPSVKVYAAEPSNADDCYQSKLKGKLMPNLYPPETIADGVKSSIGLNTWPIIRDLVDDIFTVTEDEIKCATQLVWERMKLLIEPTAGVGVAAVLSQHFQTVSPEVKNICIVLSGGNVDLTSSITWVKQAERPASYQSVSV
# In short: (§2)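 Purified enzyme (30 μg) in 40 mM Tris-HCl pH 8.0, 60 μM pyridoxal phosphate, 1 mM MgCl2, ATP, 1 mM dithiothreitol, 10 mM L-Ser, with compound; 37 °C, 10 min; methanol stop. D-Ser quantified by OPA/Boc-L-cysteine derivatization and reversed-phase HPLC fluorescence (ex 344, em 443 nm).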
# [3] = molecular target: T3, Serine racemase (Homo sapiens, UniProt Q9GZT4); test: as §1; in short: as §2
# T3 sequence (Q9GZT4 whole entry): T2 sequence (whole entry)
# [4] = molecular target: T1, D-amino-acid oxidase; test: Inhibition of human recombinant N-terminal His-tagged DAO expressed in Escherichia coli BL21(DE3) using D-alanine as substrate by colorimetric assay
# [5] = molecular target: T1, D-amino-acid oxidase; test: Inhibition of human recombinant N-terminal His-tagged DAO expressed in Escherichia coli BL21(DE3) using D-serine as substrate by colorimetric assay
# [6] = molecular target: T4, D-aspartate oxidase (Homo sapiens) (UniProt Q99489); test: (§3) Inhibition of human recombinant N-terminal His-tagged DDO expressed in Escherichia coli BL21(DE3) using D-aspartate as substrate by colorimetric assay
# T4 sequence (whole entry): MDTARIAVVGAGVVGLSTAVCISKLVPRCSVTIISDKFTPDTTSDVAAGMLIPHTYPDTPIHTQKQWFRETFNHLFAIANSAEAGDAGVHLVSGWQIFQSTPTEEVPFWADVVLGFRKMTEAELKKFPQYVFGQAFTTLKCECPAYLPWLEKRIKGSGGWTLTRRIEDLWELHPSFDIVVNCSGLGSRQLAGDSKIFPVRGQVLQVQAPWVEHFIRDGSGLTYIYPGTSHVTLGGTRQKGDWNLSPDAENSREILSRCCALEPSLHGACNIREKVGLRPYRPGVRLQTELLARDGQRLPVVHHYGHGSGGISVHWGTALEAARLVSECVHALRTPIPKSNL
# In short: (§4)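 Purified enzyme (0.23–4.2 μg) with 10 mM D-Asp in air-saturated 40 mM sodium pyrophosphate pH 8.3, 23 U catalase, 60 μM FAD; 37 °C, 10 min; trichloroacetic acid stop; 2-oxo acid measured as 2,4-dinitrophenylhydrazone at A445.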
# [7] = molecular target: T5, D-aspartate oxidase (Homo sapiens, UniProt Q99489); test: as §3; in short: as §4
# T5 sequence (Q99489 whole entry): T4 sequence (whole entry)
# [8] = system: HEK293; test: Effect on L-alanine level in G418-resistant HEK293 cells at 17 uM by HPLC analysis relative to vehicle-treated control; type: functional, cell-based; settings: Homo sapiens
# In short: (§5)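 293/NEO (empty-vector, G418-selected) or 293.HA-hDAO-24 (stable N-terminal HA-tagged human DAO) cells, 1 × 10^6 seeded, maintained in DMEM/10% FBS/800 μg/mL G418; next day fresh medium, compound or vehicle (5% DMSO solution) for 30 min, then 17 mM D-Ala for 24 h. Methanol extraction; D-/L-Ala by OPA/NAC derivatization HPLC with fluorescence; mean ± SD of three assays; Dunnett test vs vehicle.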
# [9] = system: HEK293/NEO; test: Effect on L-alanine level in G418-resistant HEK293/NEO cells at 17 uM by HPLC analysis relative to vehicle-treated control; type: functional, cell-based; settings: Homo sapiens; in short: as §5
# [10] = system: D-amino-acid oxidase (Homo sapiens), P14920 [Y224A]; test: (§6) Inhibition of human recombinant N-terminal His-tagged DAO Y224A mutant expressed in Escherichia coli BL21(DE3) using D-alanine as substrate after 10 mins by Lineweaver-Burk plot analysis
# [11] = system: D-amino-acid oxidase (Homo sapiens), P14920 [Y224F]; test: (§7) Inhibition of human recombinant N-terminal His-tagged DAO Y224F mutant expressed in Escherichia coli BL21(DE3) using D-alanine as substrate after 10 mins by Lineweaver-Burk plot analysis
# [12] = molecular target: T1, D-amino-acid oxidase; test: Competitive inhibition of human recombinant N-terminal His-tagged DAO expressed in Escherichia coli BL21(DE3) using D-alanine as substrate by Lineweaver-Burk plot analysis
# In short: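 Purified N-terminal His-tagged human DAO from E. coli BL21(DE3)pLysS. Colorimetric 2-oxo acid assay in air-saturated 40 mM sodium pyrophosphate pH 8.3 with catalase, 60 μM FAD and 0.5–40 mM D-Ala, 37 °C for 10 min. Stopped with TCA, derivatized with 2,4-dinitrophenylhydrazine, read at A445. Lineweaver–Burk plots; Ki confirmed by slope replot against inhibitor concentration. Three independent experiments.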
# Target sequence in this assay (P14920 whole entry, looked up): as the sequence (P14920 whole entry, looked up) above
# [13] = molecular target: T1, D-amino-acid oxidase; settings: HEK293/NEO, 17 uM
# Target sequence in this assay (P14920 whole entry, looked up): as the sequence (P14920 whole entry, looked up) above
# [14] = molecular target: D-amino-acid oxidase (Homo sapiens, UniProt P14920, Y224A); test: as §6
# [15] = molecular target: D-amino-acid oxidase (Homo sapiens, UniProt P14920, Y224F); test: as §7
# [16] = molecular target: T1, D-amino-acid oxidase; test: Binding affinity to human recombinant N-terminal His-tagged DAO expressed in Escherichia coli BL21(DE3) at 40 uM after 2 to 30 mins by absorption spectra analysis; settings: 200 uM, in the assay text read “at 200 uM” for “at 40 uM”
# In short: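 Purified enzyme at 1.7 μg/μL in 10 mM sodium pyrophosphate pH 8.3 with 2 mM EDTA, 5 mM 2-mercaptoethanol, 10% (v/v) glycerol; wavelength scans at 25 °C before and after compound addition (final 40 μM or 200 μM depending on compound), recorded at indicated times; binding inferred from perturbation of the absorption spectrum.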
# Target sequence in this assay (P14920 whole entry, looked up): as the sequence (P14920 whole entry, looked up) above
# [17] = molecular target: T1, D-amino-acid oxidase
# Target sequence in this assay (P14920 whole entry): as the sequence (P14920 whole entry, looked up) above
# [18] = molecular target: T1, D-amino-acid oxidase; test: Inhibition of human recombinant N-terminal His-tagged DAO expressed in Escherichia coli BL21(DE3) using D-alanine as substrate by Lineweaver-Burk plot analysis
# Target sequence in this assay (P14920 whole entry): as the sequence (P14920 whole entry, looked up) above
# D-amino-acid oxidase (Homo sapiens), P14920 [Y224A], sequence (P14920 whole entry Y224A): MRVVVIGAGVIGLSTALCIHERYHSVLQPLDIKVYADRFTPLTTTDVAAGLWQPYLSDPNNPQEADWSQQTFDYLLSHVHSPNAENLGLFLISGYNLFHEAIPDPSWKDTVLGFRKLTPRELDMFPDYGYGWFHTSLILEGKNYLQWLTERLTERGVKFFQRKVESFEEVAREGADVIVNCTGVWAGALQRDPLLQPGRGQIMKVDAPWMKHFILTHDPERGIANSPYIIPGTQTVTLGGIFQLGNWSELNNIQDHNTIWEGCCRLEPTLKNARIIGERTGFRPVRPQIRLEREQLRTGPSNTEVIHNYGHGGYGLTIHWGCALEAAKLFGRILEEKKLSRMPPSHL
# D-amino-acid oxidase (Homo sapiens), P14920 [Y224F], sequence (P14920 whole entry Y224F): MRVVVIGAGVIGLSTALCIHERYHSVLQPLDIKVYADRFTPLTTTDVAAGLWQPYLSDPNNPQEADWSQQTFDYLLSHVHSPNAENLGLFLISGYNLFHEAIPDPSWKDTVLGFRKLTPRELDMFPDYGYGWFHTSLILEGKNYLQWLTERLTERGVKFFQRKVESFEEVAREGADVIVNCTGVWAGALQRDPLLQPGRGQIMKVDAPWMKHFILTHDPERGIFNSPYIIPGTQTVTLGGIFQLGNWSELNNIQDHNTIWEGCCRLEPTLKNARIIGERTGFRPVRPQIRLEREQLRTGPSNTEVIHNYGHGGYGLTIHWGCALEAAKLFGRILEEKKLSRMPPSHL
# D-amino-acid oxidase (Homo sapiens, UniProt P14920, Y224A), sequence (P14920 whole entry Y224A): as the sequence (P14920 whole entry Y224A) above
# D-amino-acid oxidase (Homo sapiens, UniProt P14920, Y224F), sequence (P14920 whole entry Y224F): as the sequence (P14920 whole entry Y224F) above
Activity [1] [%],inhibition [2],pIC50 [3],inhibition [4],inhibition [6],pIC50 [7],inhibition [13],SMILES,pIC50 [4],pIC50 [5],Activity [8],Activity [9],inhibition [10],inhibition [11],inhibition [12],inhibition [5],pKi [14],pKi [15],Activity [16],pKi [17],pKi [18]
67.1,Dose-dependent effect,< 2.00,Dose-dependent effect,Dose-dependent effect,< 2.00,,CCCc1sc(C(=O)O)cc1CC,< 2.00,2.10,,,,,,,,,,,
,,< 4.00,,,< 4.00,inactive,O=C(O)c1cc2occc2[nH]1,,,inactive,inactive,Dose-dependent effect,Dose-dependent effect,Active,Dose-dependent effect,,,,,

SMILES,Activity [1] [%],inhibition [2],pIC50 [3],inhibition [4],inhibition [6],pIC50 [7],inhibition [13],pIC50 [4],pIC50 [5],Activity [8],Activity [9],inhibition [10],inhibition [11],inhibition [12],inhibition [5],pKi [14],pKi [15],Activity [16],pKi [17],pKi [18]
O=C(O)c1ccccc1 [BENZOIC ACID],,,< 2.00,,,< 2.00,,4.18,4.33,,,Dose-dependent effect,Dose-dependent effect,Active,Dose-dependent effect,4.43,4.27,Active,5.15,4.96
